Data on 2 compounds can be found in PMC5110367 (Nature chemical biology, 2016).

Numbering of substitutions follows the chain as printed. Like-named read-outs stand apart in the source and are kept apart here.

The subject of data set [1] is Ppara-null hippocampal neurons. The data set is described as follows: AMPA-driven calcium influx in transduced Ppara-null hippocampal neurons. The following applies: 50 μM N20C present. The class given is cell-based, mouse. In a few lines:
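Primary hippocampal neurons came from pooled E18 Ppara-null fetal mice. Tissue was trypsinised 5 min at 37°C and plated on poly-D-lysine in neurobasal medium. AraC (10 μM) was added next day, and cells differentiated for 9–10 days. Neurons were lentivirally transduced with the indicated Ppara construct, then given the test compound. 50 μM N20C blocked NMDA-receptor calcium flow during AMPA stimulation. Mean of three independent experiments.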

The target of data set [2] is T1, PPARα (Mus musculus, UniProt P23204).
T1 sequence (P23204 1-468): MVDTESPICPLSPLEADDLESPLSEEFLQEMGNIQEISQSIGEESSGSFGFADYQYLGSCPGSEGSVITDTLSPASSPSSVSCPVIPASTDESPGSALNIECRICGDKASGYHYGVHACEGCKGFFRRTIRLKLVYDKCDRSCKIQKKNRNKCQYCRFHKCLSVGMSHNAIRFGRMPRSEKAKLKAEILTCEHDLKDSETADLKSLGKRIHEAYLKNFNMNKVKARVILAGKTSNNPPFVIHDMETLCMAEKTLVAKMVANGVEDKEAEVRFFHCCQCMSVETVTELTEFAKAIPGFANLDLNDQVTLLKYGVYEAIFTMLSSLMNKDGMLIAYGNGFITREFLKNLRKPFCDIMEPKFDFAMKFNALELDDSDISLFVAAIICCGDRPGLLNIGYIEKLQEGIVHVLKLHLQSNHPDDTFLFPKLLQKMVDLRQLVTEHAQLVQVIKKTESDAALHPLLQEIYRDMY
The format is binding. Particulars: lenti-FL-Ppara-transduced Ppara-null neurons; not with empty lenti-vector.

Data set [3] concerns the target T2, PPARα (Mus musculus, UniProt P23204, Y314D).
T2 sequence (P23204 1-468 Y314D): T1 sequence (P23204 1-468) with Y314D
The class given is binding. The following applies: lenti-GFP-Y314D-Ppara-transduced Ppara-null neurons.

The test system of data set [4] is Ppara-null hippocampal neurons. The data set is described as follows: Dendritic spine density. The format is cell-based, mouse. The following applies: Ppara-null neurons transduced with lenti-FL-Ppara or lenti-Y464D-Ppara. The procedure, abridged:
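Ppara-null hippocampal neurons were taken from E18 fetuses and treated with 10 μM AraC to remove glia. They were differentiated 9–10 days, then transduced 48 h with lentivirions carrying GFP (vector), FL-Ppara or Y464D-Ppara. Neurons then received vehicle (DMSO) or test compound for 24 h. They were stained with Dylight-554-phalloidin, and spine density was scored by fluorescence microscopy.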

Data set [5] deals with T1, PPARα. The experiment in a line: PPRE-driven luciferase assay in primary astrocytes. Particulars: cultured astrocytes, different concentrations, 4 h. The format is cell-based.
For a further data set, the system named is PPRE-luciferase activity. The class given is cell-based, mouse.
Another data set has as its target T3, FL-Ppara (Mus musculus, UniProt P23204).
T3 sequence (P23204 1-468): T1 sequence (P23204 1-468)
The class given is cell-based. The following applies: Ppara-null astrocytes transduced with lenti-FL-Ppara, 4 h.

In another data set the target is T4, Y464D-PPARα (Mus musculus, UniProt P23204, Y464D).
T4 sequence (P23204 1-468 Y464D): T1 sequence (P23204 1-468) with Y464D
The data set is described as follows: Thermal shift assay of Y464D-PPARα with ligands. The class given is binding. The procedure, abridged: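 Differential scanning fluorimetry used purified Y464D-PPARα protein (0.5–1 μg per reaction) in kit thermal shift buffer with dye, with or without test compound. The real-time cycler ran 25°C for 2 min, then 70 cycles of 27°C 15 s/26°C 1 min with 1°C auto-increment. Signal was read on the ROX filter, and melting temperature (Tm) was derived.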

The test system of a further data set is primary mouse astrocytes. The experiment in a line: MTT cell viability of tk-PPREx3-Luc-transfected astrocytes. The format is cell-based. The following applies: higher concentrations, 4 h.
The target in the next data set is T5, PPARβ-LBD (Homo sapiens, UniProt Q03181).
T5 sequence (Q03181 211-439 limits assumed): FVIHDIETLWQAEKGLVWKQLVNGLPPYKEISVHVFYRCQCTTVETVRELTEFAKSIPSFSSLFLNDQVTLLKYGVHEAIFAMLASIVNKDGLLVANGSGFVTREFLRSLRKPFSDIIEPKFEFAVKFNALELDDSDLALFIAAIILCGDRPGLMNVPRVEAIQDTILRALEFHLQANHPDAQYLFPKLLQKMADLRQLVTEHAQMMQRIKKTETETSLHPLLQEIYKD
The experiment in a line: GC-MS of hippocampal nuclear extracts after pull-down with GST-PPARβ-LBD. The format is binding. The following applies: mouse hippocampal nuclear extracts.

Where [6] appears, read: lenti-Y314D/Y464D-Ppara-transduced.
Where [7] appears, read: Ppara-null hippocampal neurons transduced with lenti-Y314D/Y464D-Ppara.
Where [8] appears, read: Ppara-null hippocampal neurons transduced with lenti-Y464D-Ppara.

Take `CCCCCCCCCCCCCCCC(N)=O` [HEX, hexadecanamide]: the AMPA-mediated calcium influx entry in data set [1] (lenti-FL-Ppara-transduced) is listed as “stimulated AMPA-mediated calcium influx”; in data set [1] (lenti-Y314D-Ppara-transduced), “only able to partially restore”; in data set [1] (setting [6]) it was “remained unable to increase AMPA mediated calcium influx”; in [1] (lenti-Y464D-Ppara-transduced), “remained unable to increase AMPA mediated calcium influx”. For the same compound, the “binding to de novo-synthesized PPARα (immunoprecipitation, GC-MS)” value at PPARα [2] is given as “found to be bound to de novo-synthesized PPARα”. Besides, at PPARα [3], the “ligand detected by GC-MS in nuclear extract” value is “low amount”. In addition, in [4], the “density of dendritic spines” value was “stimulated the density of spines only when Ppara-null neurons were transduced with lenti-FL-Ppara, but not lenti-Y464D-Ppara”. The PPRE-luciferase activity entry at PPARα [5] is on record as “increased the PPRE-luciferase activity in a dose-dependent manner”; in the data set on PPRE-luciferase activity (setting [7]) it was “completely abrogated the PPRE-luciferase activity”; with PPRE-luciferase activity (setting [8]) it was “completely abrogated the PPRE-luciferase activity”. Also, the PPRE-luciferase reporter activity result on FL-Ppara is recorded as “markedly induced PPRE reporter activity”. Further, at Y464D-PPARα, the “effect on Tm” value was “did not alter the Tm”. Besides, the “cytotoxicity (MTT)” value in the data set on primary mouse astrocytes is “significant level of cytotoxicity”. Moreover, the “GC-MS peak after pull-down with PPARβ-LBD” value on PPARβ-LBD was “did not exhibit any peak”.
In the case of `CCCCCCCCC=CCCCCCCCC(N)=O` [OCT, 9-octadecenamide], the AMPA-mediated calcium influx entry in data set [1] (lenti-FL-Ppara-transduced) is “stimulated AMPA-mediated calcium influx”; in [1] (lenti-Y314D-Ppara-transduced), “only able to partially restore”; in [1] (setting [6]), “remained unable to increase AMPA mediated calcium influx”; in data set [1] (lenti-Y464D-Ppara-transduced) it was “remained unable to increase AMPA mediated calcium influx”. Further, at PPARα [2], the “binding to de novo-synthesized PPARα (immunoprecipitation, GC-MS)” value was “found to be bound to de novo-synthesized PPARα”. The “ligand detected by GC-MS in nuclear extract” value on PPARα [3] is recorded as “low amount”. For the same compound, the “density of dendritic spines” value in data set [4] is on record as “stimulated the density of spines only when Ppara-null neurons were transduced with lenti-FL-Ppara, but not lenti-Y464D-Ppara”. For the same compound, the PPRE-luciferase activity result at PPARα [5] is on record as “increased the PPRE-luciferase activity in a dose-dependent manner”; in the data set with PPRE-luciferase activity (setting [7]), “completely abrogated the PPRE-luciferase activity”; with PPRE-luciferase activity (setting [8]) it was “completely abrogated the PPRE-luciferase activity”. The PPRE-luciferase reporter activity entry at FL-Ppara is recorded as “markedly induced PPRE reporter activity”. In addition, the “effect on Tm” value at Y464D-PPARα is given as “did not alter the Tm”. Also, in the data set on primary mouse astrocytes, the “cytotoxicity (MTT)” value was “significant level of cytotoxicity”. Moreover, the “GC-MS peak after pull-down with PPARβ-LBD” value on PPARβ-LBD was “did not exhibit any peak”.
